Values after ≈ are worked out from the molar mass of the structure shown.
How the values were obtained:
Format in all cases: functional
[1] = test system: Acinetobacter sp.; experiment: In vitro antibacterial activity against Acinetobacter species CMX669
Method in brief: (§1)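 Twofold agar dilution in brain-heart infusion agar, test range 200 to 0.005 µg/mL, made from a 2000 µg/mL stock. Organisms grown overnight in BHI broth at 36 °C. About 10⁴ organisms inoculated per plate, then incubated 18 h at 36 °C. MIC taken as the lowest concentration giving no visible growth.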

[2] = test system: Mus musculus; experiment: In vivo dose(sc) inhibiting systemic infections caused by Escherichia coli Juhl in mice.
Method in brief: (§2)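 CF-1 female mice, about 20 g. Infected ip with 0.5 mL of an 18-h BHI culture diluted in 5% hog gastric mucin to 100× LD₅₀. LD₅₀ set by 10-fold dilutions (Reed–Muench, day 6). Compound given in water or dilute NaOH, sc or po, total dose split at 1 and 5 h post-infection. At least 3 dose levels, 10 mice each. Deaths followed 6 days. ED₅₀ from day-6 cumulative mortality by trimmed Logit, with 95% confidence limits.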

[3] = test system: Mus musculus; experiment: In vivo dose(po) inhibiting systemic infections caused by Staphylococcus aureus NCTC 10649 in mice.; method in brief: as §2
[4] = test system: Staphylococcus aureus; experiment: In vitro antibacterial activity against Staphylococcus aureus ATCC 6538P; method in brief: as §1
[5] = test system: Staphylococcus aureus; experiment: In vitro antibacterial activity against Staphylococcus aureus CMX 686B; method in brief: as §1
[6] = test system: Staphylococcus epidermidis; experiment: In vitro antibacterial activity against Staphylococcus epidermidis 3519; method in brief: as §1
[7] = test system: Mus musculus; experiment: In vivo dose(sc) inhibiting systemic infections caused by Pseudomonas aeruginosa 5007 in mice.; method in brief: as §2
[8] = test system: Mus musculus; experiment: In vivo dose(po) inhibiting systemic infections caused by Pseudomonas aeruginosa 5007 in mice.; method in brief: as §2
[9] = test system: Pseudomonas aeruginosa; experiment: compound was evaluated in vitro for the antibacterial activity against Pseudomonas aeruginosa 5007; method in brief: as §1
[10] = test system: Streptococcus pyogenes; experiment: In vitro antibacterial activity against Streptococcus pyogenes 930; method in brief: as §1
[11] = test system: Pseudomonas aeruginosa; experiment: In vitro antibacterial activity against Pseudomonas aeruginosa K799/WT; method in brief: as §1
[12] = test system: Escherichia coli; experiment: In vitro antibacterial activity against Escherichia coli Juhl; method in brief: as §1
[13] = test system: Klebsiella aerogenes; experiment: In vitro antibacterial activity against Enterobacter aerogenes ATCC 13048; method in brief: as §1
[14] = test system: Mus musculus; experiment: In vivo dose(po) inhibiting systemic infections caused by Escherichia coli Juhl in mice.; method in brief: as §2
[15] = test system: Enterococcus faecium; experiment: In vitro antibacterial activity against Streptococcus faecium ATCC 8043; method in brief: as §1
[16] = test system: Mus musculus; experiment: In vivo dose(sc) inhibiting systemic infections caused by Staphylococcus aureus NCTC 10649 in mice.; method in brief: as §2
[17] = test system: Mus musculus; experiment: In vivo antibacterial activity against systemic infection caused by Escherichia coli Juhl in mice.; method in brief: as §2
[18] = test system: Mus musculus; experiment: In vivo antibacterial activity against systemic infection caused by Pseudomonas aeruginosa 5007 in mice.; method in brief: as §2
[19] = test system: Mus musculus; experiment: In vivo antibacterial activity against systemic infection caused by Staphylococcus aureus NCTC 10649 in mice.; method in brief: as §2
[20] = test system: Klebsiella pneumoniae; experiment: In vitro antibacterial activity against Klebsiella pneumoniae 8045; method in brief: as §1
[21] = test system: Pseudomonas aeruginosa; experiment: In vitro antibacterial activity against Pseudomonas aeruginosa 5007; method in brief: as §1
[22] = test system: Mus musculus; experiment: In vivo antibacterial activity against systemic infection caused by Escherichia coli juhl in mice.; method in brief: as §2

SMILES	MIC [1]	ED50 [2]	ED50 [3]	MIC [4]	MIC [5]	MIC [6]	ED50 [7]	ED50 [8]	MIC [10]	MIC [11]	MIC [12]	MIC [13]	ED50 [14]	MIC [15]	ED50 [16]	MIC [18]	MIC [19]	MIC [20]	MIC [21]	also measured
O=C(O)c1cn(-c2ccc(F)cc2)c2nc(N3CCNCC3)c(F)cc2c1=O	0.39 µg/mL (≈ 1.01 µM)	1 mg/kg	7.5 mg/kg	0.39 µg/mL (≈ 1.01 µM)	0.39 µg/mL (≈ 1.01 µM)	0.78 µg/mL (≈ 2.02 µM)	6.9 mg/kg	19.9 mg/kg	1.56 µg/mL (≈ 4.04 µM)	0.39 µg/mL (≈ 1.01 µM)	0.05 µg/mL (≈ 0.129 µM)	0.1 µg/mL (≈ 0.259 µM)	2.8 mg/kg	3.1 µg/mL (≈ 8.02 µM)	1.6 mg/kg	0.39 µg/mL (≈ 1.01 µM)	0.25 µg/mL (≈ 0.647 µM)	0.1 µg/mL (≈ 0.259 µM)		MIC [9]: 0.39 µg/mL (≈ 1.01 µM); MIC [17]: 0.05 µg/mL (≈ 0.129 µM)
NC1CCN(c2nc3c(cc2F)c(=O)c(C(=O)O)cn3-c2ccc(F)cc2)C1 (centres undefined)	0.1 µg/mL (≈ 0.259 µM)		1.6 mg/kg	0.5 µg/mL (≈ 1.29 µM)	0.1 µg/mL (≈ 0.259 µM)	0.1 µg/mL (≈ 0.259 µM)	7.4 mg/kg	18.2 mg/kg	0.2 µg/mL (≈ 0.518 µM)	0.2 µg/mL (≈ 0.518 µM)	0.05 µg/mL (≈ 0.129 µM)	0.1 µg/mL (≈ 0.259 µM)		0.39 µg/mL (≈ 1.01 µM)	0.5 mg/kg	0.1 µg/mL (≈ 0.259 µM)	0.06 µg/mL (≈ 0.155 µM)	0.05 µg/mL (≈ 0.129 µM)	0.1 µg/mL (≈ 0.259 µM)	
CN1CCN(c2nc3c(cc2F)c(=O)c(C(=O)O)cn3-c2ccc(F)cc2)CC1	0.2 µg/mL (≈ 0.5 µM)			0.2 µg/mL (≈ 0.5 µM)	0.2 µg/mL (≈ 0.5 µM)	0.39 µg/mL (≈ 0.974 µM)			3.1 µg/mL (≈ 7.74 µM)	1.56 µg/mL (≈ 3.9 µM)	0.2 µg/mL (≈ 0.5 µM)	0.2 µg/mL (≈ 0.5 µM)		3.1 µg/mL (≈ 7.74 µM)				0.1 µg/mL (≈ 0.25 µM)		MIC [9]: 1.56 µg/mL (≈ 3.9 µM)
NC1CCN(c2nc3c(cc2F)c(=O)c(C(=O)O)cn3-c2ccc(F)cc2F)C1 (centres undefined) [TOSUFLOXACIN]	0.1 µg/mL (≈ 0.247 µM)	0.2 mg/kg	1.4 mg/kg	0.05 µg/mL (≈ 0.124 µM)	0.05 µg/mL (≈ 0.124 µM)	0.1 µg/mL (≈ 0.247 µM)	3.6 mg/kg	4.9 mg/kg	0.2 µg/mL (≈ 0.495 µM)	0.39 µg/mL (≈ 0.965 µM)	0.02 µg/mL (≈ 0.0495 µM)	0.1 µg/mL (≈ 0.247 µM)	1.3 mg/kg	0.2 µg/mL (≈ 0.495 µM)	0.2 mg/kg	0.2 µg/mL (≈ 0.495 µM)	0.03 µg/mL (≈ 0.0742 µM)	0.02 µg/mL (≈ 0.0495 µM)	0.2 µg/mL (≈ 0.495 µM)	MIC [22]: 0.02 µg/mL (≈ 0.0495 µM)
CC1CN(c2nc3c(cc2F)c(=O)c(C(=O)O)cn3-c2ccc(F)cc2F)CCN1 (centres undefined)	0.39 µg/mL (≈ 0.932 µM)	1.4 mg/kg		0.2 µg/mL (≈ 0.478 µM)	0.39 µg/mL (≈ 0.932 µM)	0.78 µg/mL (≈ 1.86 µM)			1.56 µg/mL (≈ 3.73 µM)	1.56 µg/mL (≈ 3.73 µM)	0.1 µg/mL (≈ 0.239 µM)	3.1 µg/mL (≈ 7.41 µM)	3.9 mg/kg	3.1 µg/mL (≈ 7.41 µM)				0.2 µg/mL (≈ 0.478 µM)	1.56 µg/mL (≈ 3.73 µM)	MIC [17]: 0.1 µg/mL (≈ 0.239 µM)
O=C(O)c1cn(-c2ccccc2)c2nc(N3CCNCC3)c(F)cc2c1=O	1.56 µg/mL (≈ 4.23 µM)			1.56 µg/mL (≈ 4.23 µM)	1.56 µg/mL (≈ 4.23 µM)	1.56 µg/mL (≈ 4.23 µM)			6.2 µg/mL (≈ 16.8 µM)	1.56 µg/mL (≈ 4.23 µM)	0.2 µg/mL (≈ 0.543 µM)	0.39 µg/mL (≈ 1.06 µM)		50 µg/mL (≈ 136 µM)				0.1 µg/mL (≈ 0.271 µM)	1.56 µg/mL (≈ 4.23 µM)	
CCn1cc(C(=O)O)c(=O)c2cc(F)c(N3CCNCC3)cc21 [NORFLOXACIN]	6.2 µg/mL (≈ 19.4 µM)			0.78 µg/mL (≈ 2.44 µM)	0.78 µg/mL (≈ 2.44 µM)	1.56 µg/mL (≈ 4.89 µM)			3.1 µg/mL (≈ 9.71 µM)	0.39 µg/mL (≈ 1.22 µM)	0.1 µg/mL (≈ 0.313 µM)	0.2 µg/mL (≈ 0.626 µM)		0.78 µg/mL (≈ 2.44 µM)				0.1 µg/mL (≈ 0.313 µM)	0.39 µg/mL (≈ 1.22 µM)	

From ChEMBL document CHEMBL1123369, “Synthesis and structure-activity relationships of new arylfluoronaphthyridine antibacterial agents” (1986)
